# Screens (PubChem)
# Compounds with a hit are over-represented: about 2.5% of the library has one in this group of screens.
# TCR-CD3 inh: inhibitors of human TCR-CD3 interaction, primary screen, biochemical, fluorescence, TAMRA-labeled TCR probe | T-cell receptor (TCR) | inhibition, % at 9.4 µM | 0.37% of 360,000 active;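 note: recombinant mutant TCR 2C K166C tagged with TAMRA read by polarization; 0% = receptor in buffer alone and 100% = receptor with positive control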
# PRMT1 inh: PRMT1 methyltransferase inhibitors, primary screen, biochemical, fluorescence polarization; Protein arginine N-methyltransferase 1 (Homo sapiens), Q99873; recombinant PRMT1, activity-based probe fluorescence polarization; inhibition, % at 2.79 µM; 1.3% of 370,000 active;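 active = inhibition above about 21% made by adding two undisclosed values, limit read from the data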
# SIAE primary: human SIAE inhibitors, primary screen, biochemical, fluorescence polarization, FP-Rh probe, 1536-well HTS. Sialate O-acetylesterase (Homo sapiens), Q9HAT2. SIAE FP-Rh probe binding. inhibition, % at 9.66 µM. 0.69% of 370,000 active;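 active = inhibition above a cutoff: mean of compounds within the control limits plus 3 SD of those, cut at about 17% in these data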;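 note: 0% = plate median of compound wells and 100% = probe without SIAE protein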
# HTRA1 inhibitor: HTRA1 serine protease inhibitors, primary screen, biochemical, fluorescence polarization, HTS. Q92743. recombinant HTRA1, FP-rhodamine activity-based probe. inhibition, % at 5.96 µM. 0.5% of 340,000 active; in the data active = inhibition above about 36%;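 note: 0% = enzyme with DMSO and 100% = wells lacking enzyme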
# Target sequence (Q92743 whole entry, looked up): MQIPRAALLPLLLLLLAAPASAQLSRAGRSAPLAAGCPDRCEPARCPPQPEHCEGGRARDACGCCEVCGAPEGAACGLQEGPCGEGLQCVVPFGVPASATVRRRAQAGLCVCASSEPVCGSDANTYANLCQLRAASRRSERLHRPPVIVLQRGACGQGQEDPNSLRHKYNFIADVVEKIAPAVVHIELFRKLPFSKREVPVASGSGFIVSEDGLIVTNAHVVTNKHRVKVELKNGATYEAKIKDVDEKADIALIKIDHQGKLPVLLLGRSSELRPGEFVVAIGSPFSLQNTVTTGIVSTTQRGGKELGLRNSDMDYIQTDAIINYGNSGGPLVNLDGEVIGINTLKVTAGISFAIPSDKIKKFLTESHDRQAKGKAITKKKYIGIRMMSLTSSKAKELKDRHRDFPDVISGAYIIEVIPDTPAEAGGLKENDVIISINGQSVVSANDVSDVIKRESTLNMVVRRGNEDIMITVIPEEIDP
# ABHD4 inh: ABHD4 inhibitors, primary screen, biochemical, fluorescence polarization, mouse | 0.54% of 370,000 active | inhibition, % at 8.92 µM | (Lyso)-N-acylphosphatidylethanolamine lipase (Mus musculus), Q8VD66 | purified mABHD4, FP-Rh probe fluorescence polarization;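 active = inhibition exceeding the mean over every tested compound plus 3 SD, cut at about 30% in these data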;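 note: 0% = plate median of compound wells and 100% = S159A mutant with DMSO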
#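 Assay system: mABHD4 protein; medium: HEPES pH 7.0, NaCl, Pluronic buffer; dosing: 8.92 µM, single dose; schedule: 45 min + 60 min at 25 °C; signal: FP readout, ex 525 nm / em 598 nm; read-out: normalized percent inhibition of probe labeling; repeats: single replicate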
# HTRA1 conf: HTRA1 protease inhibitors, retest, confirmation, biochemical, fluorescence polarization; shares compounds with HTRA1 inhibitor; recombinant HTRA1, FP-rhodamine activity-based probe; inhibition, % at 5.96 µM; 66% of 1,600 active; AID 540248, 2011;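 active = mean inhibition over three repeats above a set limit taken from the earlier primary screen, cut at about 37% in these data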;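 note: 0% = HTRA1 with DMSO and 100% = wells lacking HTRA1; inhibitors block probe binding so polarization drops and inhibition rises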
# BSA probe FL: compounds interfering with TAMRA-BSA probe, counter-screen for TCR-CD3 interaction inhibitor project, biochemical, fluorescence, TAMRA-labeled BSA. shares compounds with TCR-CD3 inh. TAMRA-labeled BSA probe fluorescence counterscreen. inhibition, % at 9.4 µM. 10% of 1,200 active; in the data active = inhibition above about 23%;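 note: 0% = buffer low control and 100% = reference high control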
# TCR-CD3 conf: TCR-CD3 interaction inhibitors, retest, confirmation, biochemical, fluorescence, TAMRA-labeled TCR probe | shares compounds with TCR-CD3 inh | 48% of 1,200 active | TAMRA-labeled TCR probe fluorescence binding assay | inhibition, % at 9.4 µM
# PRMT1 inh conf: PRMT1 methyltransferase inhibitors, confirmation, biochemical, fluorescence polarization, triplicate | 42% of 3,300 active | shares compounds with PRMT1 inh | recombinant His-PRMT1, activity-based probe fluorescence polarization | inhibition, % at 2.79 µM;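 active = mean inhibition across replicates above the hit cutoff derived for the earlier primary screen, cut at about 22% in these data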
# mABHD4 conf: ABHD4 inhibitors, retest, confirmation, biochemical, fluorescence polarization, mouse | shares compounds with ABHD4 inh | purified mABHD4, FP-Rh probe fluorescence polarization | inhibition, % at 8.92 µM | 55% of 1,800 active;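 active = mean inhibition across replicates above the hit cutoff set in the primary screen, cut at about 30% in these data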;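 note: 0% = wild-type ABHD4 with DMSO and 100% = catalytically dead S159A mutant with DMSO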
# SIAE confirm: human SIAE inhibitors, retest, confirmation, biochemical, fluorescence polarization, FP-Rh probe, triplicate | shares compounds with SIAE primary | SIAE FP-Rh activity-based probe | inhibition, % at 9.66 µM | 13% of 2,300 active | AID 1117263, 2014;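 active = mean inhibition of the replicates above the hit cutoff set in the primary screen, cut at about 17% in these data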;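 note: 0% = SIAE with DMSO and probe and 100% = probe without SIAE; inhibitors lower polarization as more probe stays unbound to SIAE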
# * marks the source's active call; other numbers are inactive results; . = no result given; + = active, no number. Cut-off read from the data, not from the text of the source, unless noted: active = inhibition above about 19%; inactive = the rest.
SMILES,TCR-CD3 inh,PRMT1 inh,SIAE primary,HTRA1 inhibitor,ABHD4 inh,HTRA1 conf,BSA probe FL,TCR-CD3 conf,mABHD4 conf,SIAE confirm,others
COc1ccc2[nH]c3c(c2c1)CCNC3c1ccc([N+](=O)[O-])o1 (stereo not given),1,23*,21*,43*,-4,47*,.,.,.,22*,
O=[N+]([O-])c1cc2no[n+]([O-])c2cc1N1CCCCC1,15,2,11,77*,55*,32,.,.,51*,.,
O=C1CCCC(O)=C1N=Nc1ccc(C(=O)O)cc1,18,6,66*,40*,29,12,.,.,.,-2,
Oc1ccc(O)c(C=NNC(=S)NC2CC3CC2C2C=CCC32)c1 (stereo not given),1,2,34*,47*,30*,73*,.,.,35*,39*,
O=C1C(Cl)=C(NC(=O)c2ccccc2)C(=O)C(Cl)=C1NC(=O)c1ccccc1,-8,96*,3,37*,64*,-2,.,.,71*,.,
CCOC(=O)C[C@H]1c2ccccc2S(=O)(=O)N1c1cccc(OC)c1,-3,-3,8,-4,2,.,.,.,.,.,
O=C1OC(c2ccccc2)Sc2ccccc21 (stereo not given),1,19,-1,-3,2,.,.,.,.,.,
COc1ccc(/C=N/NC(=O)c2cc(O)c(O)c(O)c2)cc1Cn1cc([N+](=O)[O-])cn1,63*,12,46*,72*,28,82*,-10,78*,.,2,
CC(=O)Nc1ncc2c(n1)CC(c1ccco1)CC2=O (stereo not given),5,0,3,1,3,.,.,.,.,.,
O=C(Nc1ccc(F)cc1)c1nc[nH]c1C(=O)Nc1ccccc1[N+](=O)[O-],5,-2,-1,3,2,.,.,.,.,.,
Cc1cc(C)c(S(=O)(=O)NCCn2c(C)cc3ccccc32)c(C)c1,71*,1,24*,66*,60*,0,1,1,-22,-5,
S=c1[nH]cc(-c2ccc(Cl)cc2)n1Cc1ccccc1,6,10,3,0,-6,.,.,.,.,.,
Oc1cccc(C=NCc2ccccc2)c1O,29*,36*,18*,55*,45*,62*,.,.,43*,.,
COc1cc(-c2nc(-c3ccccc3)c(-c3cccs3)[nH]2)cc(OC)c1O,-4,5,20*,43*,35*,35,.,.,44*,6,
Cc1cccc(NCc2cc(Cl)ccc2O)n1,0,-4,5,-5,-2,.,.,.,.,.,
CCOC(=O)[C@@]12CN(C(=O)OC(C)(C)C)CC=C1N(Cc1ccc(OC)cc1)C(=O)[C@H]2CC(=O)NCc1ccc(C)o1,.,8,8,.,7,.,.,.,.,.,
Cn1cccc1-c1cc(C(=O)N/N=C/c2ccccc2Cl)[nH]n1,-3,9,0,-20,-6,.,.,.,.,.,
Cc1cc2c(N)cccc2nn1,+,44*,142*,101*,168*,5,.,.,116*,65*,
O=C1C=C(N2CCOCC2)c2cccc3cccc1c23,79*,102*,47*,43*,83*,8,7,3,2,-2,PRMT1 inh conf=-2
CCCCNC(=O)C[C@H]1C[C@@]2(C(=O)OC)C(=C[C@H](C(C)C)O[C@@H]2C2CC2)N(Cc2ccco2)C1=O,.,0,2,.,0,.,.,.,.,.,
Cc1ccc(S(=O)(=O)Nc2ccc(-c3nnc(SCC#N)n3C)cc2)cc1,0,0,4,3,-4,.,.,.,.,.,
Oc1ccc(N=Nc2ccccc2-c2nn[nH]n2)c(O)c1,2,19,16,42*,68*,67*,.,.,71*,.,
O=C(Cn1nnc(-c2ccccc2)n1)N/N=C/c1cc([N+](=O)[O-])ccc1O,16,0,0,7,4,.,.,.,.,.,
O=C(CCl)N1c2ccccc2Oc2ccc3ccccc3c21,22*,60*,22*,80*,62*,-20,.,.,-9,-2,PRMT1 inh conf=40*
O=C(COC(=O)c1c2c(nc3ccccc13)/C(=C\c1ccco1)CC2)NC1CCCC1,16,28*,23*,58*,63*,22,.,.,32*,10,PRMT1 inh conf=17
SMILES,TCR-CD3 inh,PRMT1 inh,SIAE primary,HTRA1 inhibitor,ABHD4 inh,HTRA1 conf,BSA probe FL,TCR-CD3 conf,mABHD4 conf,SIAE confirm,others
CCN1C(=O)CC(N2CCC(C(=O)N3CCOCC3)CC2)C1=O (stereo not given),-7,8,3,1,-5,.,.,.,.,.,
Cc1ccc(N2C(=O)CC(n3nc(C)cc3C)C2=O)cc1 (stereo not given),7,2,5,7,-4,.,.,.,.,.,
C[C@H]1Cn2cnc(C(=O)NCC(=O)OC(C)(C)C)c2C(=O)N1,6,0,-2,4,0,.,.,.,.,.,
CC(C)N1C(=O)CC(Nc2cccc3cccc(N)c23)C1=O (stereo not given),9,15,32*,36*,36*,11,.,.,.,6,
COC(=O)C1=C(C(=O)OC)C2CCCC1C1N=NN(c3ccccc3)C21 (stereo not given),3,1,12,.,-3,.,.,.,.,.,
Oc1ccc(-c2csc(Nc3cccc4ccccc34)n2)cc1O,10,7,26*,71*,21,71*,.,.,.,-3,
